Consider 14 compounds from ChEMBL document CHEMBL1157779, “Merging the structural motifs of functionalized amino acids and alpha-aminoamides: compounds with significant anticonvulsant activities” (J Med Chem, 2010).

Calls of active or inactive are those of the source. The rule behind the calls is not given here. Bounds are passed on as bounds.

A short description of series [1]: Toxicity in ip dosed albino mouse by rotarod test. It is filed as organism-based. The following applies: in vivo. In a few lines: (§1)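 Male albino Carworth Farms No. 1 mice dosed ip; neurological impairment by rotorod test at set times; TD50 (mg/kg) determined for compounds active in MES.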
A short description of series [2]: Toxicity in ip dosed albino mouse after 0.5 hrs by rotarod test. It is filed as organism-based. Conditions: albino, in vivo. On the technique in general: Falling from the rotarod earlier than controls is read as motor impairment.
The test system of series [3] is Mus musculus. Kind of series: Anticonvulsant activity in ip dosed albino mouse assessed as protection against 6 Hz electric shock-induced seizures after […]. Type of series: functional.
Series [4] relates to Rattus norvegicus. Kind of series: Behavioral toxicity in po dosed Sprague-Dawley albino rat. Type of series: organism-based. The following applies: in vivo.
Series [5] deals with Rattus norvegicus. Briefly: Anticonvulsant activity in po dosed Sprague-Dawley albino rat assessed as inhibition of maximal electroshock-induced seizures after 1 hr. Type of series: functional. A digest of the protocol:
(§2)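 Male albino Sprague-Dawley rats dosed orally; maximal electroshock seizures, protection scored as blockade of hind limb extension, tested at set times after dosing; ED50 in mg/kg from quantitative evaluation for active compounds.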

Series [6] concerns Mus musculus. Kind of series: Anticonvulsant activity in ip dosed albino mouse assessed as inhibition of maximal electroshock-induced seizures after 0.5 hrs. Type of series: functional.
Series [7] is filed under the species Rattus norvegicus. Kind of series: Protective index, ratio of TD50 for Sprague-Dawley albino rat to anticonvulsant ED50 for Sprague-Dawley albino rat. It is filed as functional. A digest of the protocol: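 Rat, oral: behavioral-toxicity TD50 divided by MES ED50, both in mg/kg.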
Series [8] can be described thus: Behavioral toxicity in po dosed Sprague-Dawley albino rat after 4 hrs. It is filed as organism-based. Conditions: Sprague-Dawley, in vivo. In a few lines:
(§3)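 Oral dosing in male albino Sprague-Dawley rats with behavioral toxicity observation at set times after dosing, doses up to 500 mg/kg.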

The test system of series [9] is Mus musculus. Briefly: Anticonvulsant activity in ip dosed albino mouse assessed as inhibition of maximal electroshock-induced seizures after 4 hrs. It is filed as functional. A digest of the protocol: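 Male albino Carworth Farms No. 1 mice given compound ip; maximal electroshock applied and protection scored as blockade of hind limb extension; identification screening, then ED50 (mg/kg) from quantitative testing for active compounds.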
For orientation: In the maximal electroshock model the usual endpoint is tonic extension of the hind limbs.

In series [10] the test system is Mus musculus. Briefly: Anticonvulsant activity in ip dosed albino mouse assessed as inhibition of maximal electroshock-induced seizures after 1 hr. It is filed as functional. A digest of the protocol:
(§4)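 Male albino Carworth Farms No. 1 mice dosed intraperitoneally; screened via the NIH Anticonvulsant Screening Program. Protection scored as blocking of hind limb extension after maximal electroshock. Median effective dose (ED50, mg/kg) obtained in quantitative evaluations of active compounds. Rotorod test gave TD50 for neurological impairment, and PI = TD50/ED50.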

Series [11] has as its system Rattus norvegicus. Kind of series: Anticonvulsant activity in po dosed Sprague-Dawley albino rat assessed as inhibition of maximal electroshock-induced seizures after 4 hrs. Type of series: functional. A digest of the protocol:
as §2

Series [12] in a line: Toxicity in ip dosed albino mouse after 4 hrs by rotarod test. Type of series: organism-based. The following applies: in vivo. In a few lines:
as §1

Series [13] is described as follows: Behavioral toxicity in po dosed Sprague-Dawley albino rat after […]. It is filed as organism-based. The following applies: in vivo.
Series [14] concerns Mus musculus. Briefly: Anticonvulsant activity in albino mouse assessed as protection against subcutaneous metrazole-induced seizures up to 300 mg/kg, ip after 0.5 hrs. Set-up: dose 300 mg/kg. It is filed as functional, organism-based. In a few lines:
(§5)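 Male albino Carworth Farms No. 1 mice dosed ip under NIH Anticonvulsant Screening Program; subcutaneous Metrazol seizure challenge at 0.5 and 4 h after doses up to 300 mg/kg.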

The subject of series [15] is Mus musculus. Kind of series: Anticonvulsant activity in albino mouse assessed as protection against subcutaneous metrazole-induced seizures up to 300 mg/kg, ip after 4 hrs. It is filed as functional, organism-based. Set-up: dose 300 mg/kg. In a few lines:
as §5

The test system of series [16] is Rattus norvegicus. Kind of series: Anticonvulsant activity in po dosed Sprague-Dawley albino rat assessed as inhibition of maximal electroshock-induced seizures after 0.25 to 4 hrs. It is filed as functional. In a few lines: as §2
Series [17] can be described thus: Behavioral toxicity in po dosed Sprague-Dawley albino rat after 0.25 to 4 hrs. Conditions: in vivo. Type of series: organism-based. In a few lines: as §3
Series [18] deals with Rattus norvegicus. Briefly: Anticonvulsant activity in po dosed Sprague-Dawley albino rat assessed as inhibition of maximal electroshock-induced seizures. It is filed as functional. A digest of the protocol: as §2
The subject of series [19] is Rattus norvegicus. Briefly: Anticonvulsant activity in po dosed Sprague-Dawley albino rat assessed as inhibition of maximal electroshock-induced seizures after 2 hrs. It is filed as functional.
The species named for series [20] is Mus musculus. Briefly: Protective index, ratio of TD50 for albino mouse to anticonvulsant ED50 for albino mouse. Type of series: functional.
Series [21] relates to Mus musculus. Briefly: Anticonvulsant activity in ip dosed albino mouse assessed as inhibition of maximal electroshock-induced seizures after […]. It is filed as functional.
Series [22] is described as follows: Toxicity in ip dosed albino mouse after […] by rotarod test. The following applies: in vivo. It is filed as organism-based.
The subject of series [23] is Mus musculus. Briefly: Anticonvulsant activity in ip dosed albino mouse assessed as inhibition of maximal electroshock-induced seizures. Type of series: functional. A digest of the protocol: as §4
Series [24] concerns Mus musculus. Kind of series: Anticonvulsant activity in ip dosed albino mouse assessed as protection against subcutaneous metrazole-induced seizures. It is filed as functional. A digest of the protocol:
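Subcutaneous Metrazol seizure model in male albino Carworth Farms No. 1 mice, ip dosing. Doses up to 300 mg/kg tested at two time points (0.5 and 4 h).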

As for `CC(=O)NC(C(=O)NCc1ccccc1)c1ccco1` (racemic), in [1], the TD50 (commonly the dose at which the toxic effect under study appears in half of the subjects) amounted to 40 mg/kg.
In turn, `COC[C@@H](NC(C)=O)C(=O)NCc1ccc(-c2cccc(F)c2)cc1` yielded a TD50 at 0.5 h in series [2] of 100 mg/kg. In addition, the ED50 (in general, the dose at which the effect has come halfway, by size or by number of responders) is less than 30 mg/kg in the series with Mus musculus [3], 2.4 mg/kg in the series with Rattus norvegicus [5] and 10 mg/kg with Mus musculus [6]. The TD50 in the series with Rattus norvegicus [4] is more than 500 mg/kg. Further, the “Ratio TD50/ED50” value in the series filed under Rattus norvegicus [7] was more than 250.
In turn, `COC[C@@H](NC(C)=O)C(=O)NCc1ccc(OCc2ccc(F)cc2)cc1` came in with a TD50 at 0.5 h in [2] of 30 mg/kg. Also, the ED50 in the series on Mus musculus [6] amounted to 10 mg/kg.
`COC[C@@H](NC(C)=O)C(=O)NCc1ccc(C#Cc2cccc(F)c2)cc1`: the TD50 at 4 h in series [8] is 63 mg/kg; in [12] it was 100 mg/kg. Further, the ED50 in the series with Mus musculus [9] was less than 100 mg/kg; in the series with Mus musculus [10] it was more than 30 mg/kg; in the series with Rattus norvegicus [11], 1.4 mg/kg.
`COC[C@@H](NC(C)=O)C(=O)NCc1ccc(/C=C/c2cccc(F)c2)cc1` had a TD50 at 0.5 h in series [2] of 100 mg/kg. Further, the ED50 in the series on Mus musculus [3] was less than 30 mg/kg; with Rattus norvegicus [11], 30 mg/kg; in the series on Rattus norvegicus [5], 30 mg/kg; with Mus musculus [6], 30 mg/kg. The TD50 at […] in [13] was more than 30 mg/kg.
As to `O=C1NC(=O)C(c2ccccc2)(c2ccccc2)N1`, the outcome with Mus musculus [14] and with Mus musculus [15] was inactive.
For `CC(=O)N[C@@H](C)C(=O)NCc1ccc(OCc2cccc(F)c2)cc1`, the result with Mus musculus [14] and in the series with Mus musculus [15] was inactive. Moreover, the ED50 with Mus musculus [9] was more than 300 mg/kg; in the series on Rattus norvegicus [16] it was more than 30 mg/kg; in the series on Mus musculus [6], 100 mg/kg. This compound also returned a TD50 in series [17] of more than 30 mg/kg.
As to `CC(=O)N[C@@H](C(=O)NCc1ccc(OCc2cccc(F)c2)cc1)C(C)C`, the result in the series on Mus musculus [14] and with Mus musculus [15] was inactive. Besides, in the series with Rattus norvegicus [4], the TD50 is more than 30 mg/kg. Also, the results for the ED50 with Mus musculus [9] and in the series with Rattus norvegicus [18] were more than 300 mg/kg and more than 30 mg/kg, respectively. The compound further returned a TD50 at 4 h in series [12] of more than 300 mg/kg.
`COC[C@@H](NC(C)=O)C(=O)NCc1ccc(COCc2cccc(F)c2)cc1` had a TD50 at 0.5 h in series [2] of 30 mg/kg. Further, the ED50 in the series on Mus musculus [6] was determined as 30 mg/kg.
As to `COC[C@@H](NC(C)=O)C(=O)NCc1ccc(COc2cccc(F)c2)cc1`, the ED50 with Rattus norvegicus [19] came to 19 mg/kg; in the series with Mus musculus [21], 5.9 mg/kg. For the same compound, the entries for the “Ratio TD50/ED50” value in the series filed under Mus musculus [20] and in the series filed under Rattus norvegicus [7] were 1.8 and more than 21, respectively. The same compound yielded a TD50 at […] in [22] of 10 mg/kg.
`COC[C@@H](NC(C)=O)C(=O)NCc1ccc(OCCc2cccc(F)c2)cc1` returned a TD50 at 0.5 h in [2] of 30 mg/kg. The ED50 in the series with Mus musculus [9] and with Mus musculus [6] was 30 mg/kg throughout.
Take `C[C@H](NCc1ccc(OCc2cccc(F)c2)cc1)C(N)=O` [SAFINAMIDE]: the outcome with Mus musculus [14] and with Mus musculus [15] was inactive. In the series filed under Mus musculus [20], the “Ratio TD50/ED50” value amounted to 78. The ED50 in the series on Mus musculus [23] came to 8 mg/kg; in the series with Mus musculus [24] it was 27 mg/kg. This compound also showed a TD50 in series [1] of 630 mg/kg.
In the case of `COC[C@H](NC(C)=O)C(=O)NCc1ccc(OCc2cccc(F)c2)cc1`, the outcome with Mus musculus [14] and in the series with Mus musculus [15] was inactive.
`NC(=O)C(NCc1ccc(OCc2cccc(F)c2)cc1)c1ccco1.O=C(O)C(=O)O` (racemic): the TD50 at 0.5 h in [2] was 100 mg/kg. Moreover, the ED50 with Mus musculus [6] turned out to be 10 mg/kg; in the series with Mus musculus [24], 100 mg/kg.
